This is a sample that favours compounds with a hit; in the whole collection about 6.4% have one here.
PLK1 PBD inh – Plk1 polo box domain binding inhibitors, primary screen, biochemical, fluorescence polarization. Serine/threonine-protein kinase PLK1 (Homo sapiens), P53350. Plk1 PBD phosphopeptide binding. inhibition, %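 (tested at about 20 µM)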. 97,000 compounds, 0.13% hits; in the data active means inhibition above about 34%, passing the limit was not always enough
PLK1 inh – human PLK1 kinase inhibitors, primary screen, biochemical, TR-FRET; recombinant PLK1 kinase, TR-FRET peptide phosphorylation; inhibition, % at 10 µM; 97,000 compounds, 0.53% hits;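 active means inhibition of 50% or more in the single-concentration screen; inactive means inhibition below 50%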;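 further: 0% = DMSO max control and 100% = H-89 dihydrochloride min control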
PostGolgi yeast – phenotypic screen on post-Golgi transport, primary screen | post-Golgi transport phenotypic cell assay | inhibition, % at 10 µM | 98,000 compounds, 0.9% hits | AID 739, 2007;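 further: yeast cells grown in 1536-well plates; yeast grown about 18 h at 30C before absorbance read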
PostGolgi ctrl – growth inhibition of yeast control strain, primary screen, counter-screen for post-Golgi transport modulator project | efflux-deficient yeast background strain, growth absorbance A615, 16 h | inhibition, % at 10 µM | 98,000 compounds, 5% hits | AID 738, 2007
Rev-RRE block – HIV-1 Rev-RRE binding inhibitors, primary screen, biochemical, FRET, protein-RNA interaction; P05866; Rev peptide-RRE RNA binding; inhibition, % at 8 µM; 97,000 compounds, 0.79% hits; AID 704, 2007;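 active means inhibition above the screen-wide mean plus 3 SD, cut at about 35% in these data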;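 further: 0% = median DMSO wells and 100% = median Neomycin B control wells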
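System: Cy5-labelled duplex RRE RNA binding fluorescein-labelled HIV Rev peptide; Signal: fluorescein-to-Cy5 FRET, 480 nm excitation; Also added: labelled Rev peptide; Compound: one concentration, 8 µM nominal; Buffer or medium: HEPES pH 7.5 salt buffer with EDTA; Read-out: % inhibition of FRET ratio versus controls; Schedule: 5 min preincubation and 15 min binding, 25 °C.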
EphB4 ephrin blk – EphB4-ephrin-B2 interaction antagonists, primary screen, biochemical, TNYL-RAW peptide probe, fluorescence polarization. Ephrin type-B receptor 4 (Homo sapiens), P54760. EphB4 LBD / TNYL-RAW-Alexa532 peptide. inhibition, % at 7 µM. 97,000 compounds, 0.15% hits;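 active means inhibition above the screen-wide mean inhibition plus 3 SD, cut at about 15% in these data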;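 further: 0% = DMSO wells and 100% = excess unlabeled TNYL-RAW peptide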
Target sequence (P54760 whole entry, looked up, the tested form may be a part): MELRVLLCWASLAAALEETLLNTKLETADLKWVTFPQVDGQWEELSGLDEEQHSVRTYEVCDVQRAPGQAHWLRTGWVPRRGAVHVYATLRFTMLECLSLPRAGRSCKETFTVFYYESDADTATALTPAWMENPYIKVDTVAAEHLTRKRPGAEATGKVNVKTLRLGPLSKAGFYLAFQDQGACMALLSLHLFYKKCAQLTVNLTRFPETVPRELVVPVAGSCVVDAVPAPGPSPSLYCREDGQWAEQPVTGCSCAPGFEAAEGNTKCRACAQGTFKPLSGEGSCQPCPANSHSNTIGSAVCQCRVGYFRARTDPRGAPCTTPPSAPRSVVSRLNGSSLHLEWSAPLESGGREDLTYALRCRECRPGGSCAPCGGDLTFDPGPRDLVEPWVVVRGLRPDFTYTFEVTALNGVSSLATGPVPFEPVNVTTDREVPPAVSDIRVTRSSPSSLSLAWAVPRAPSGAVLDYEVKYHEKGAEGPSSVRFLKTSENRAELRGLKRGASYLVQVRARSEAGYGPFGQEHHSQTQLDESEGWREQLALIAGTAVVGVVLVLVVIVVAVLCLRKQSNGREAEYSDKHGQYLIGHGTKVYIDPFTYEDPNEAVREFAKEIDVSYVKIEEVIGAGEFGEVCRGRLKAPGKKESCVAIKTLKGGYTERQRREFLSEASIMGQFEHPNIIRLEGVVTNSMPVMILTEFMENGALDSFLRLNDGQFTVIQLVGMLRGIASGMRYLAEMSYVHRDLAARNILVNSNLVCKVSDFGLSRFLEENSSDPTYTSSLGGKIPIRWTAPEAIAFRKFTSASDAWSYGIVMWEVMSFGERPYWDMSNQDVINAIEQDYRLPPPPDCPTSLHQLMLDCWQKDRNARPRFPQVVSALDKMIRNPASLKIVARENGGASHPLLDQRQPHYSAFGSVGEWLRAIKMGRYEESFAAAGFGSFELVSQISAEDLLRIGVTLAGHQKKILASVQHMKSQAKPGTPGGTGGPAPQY
Numbers without * were called inactive; . = no result shown; [ ] = dose if it differs, or a comment. Unless noted, no stated cut-off is given here; in the data, active means inhibition above about 30%; inactive means the rest.

SMILES	PLK1 PBD inh	PLK1 inh	PostGolgi yeast	PostGolgi ctrl	Rev-RRE block	EphB4 ephrin blk
Clc1cccc(Nc2c3c(nc4ncnn24)CCC3)c1	-11	54*	25	9	0	0
Cc1cc(N=Cc2c(O)n(-c3ccc4c(c3)OCO4)c(=O)c3ccccc23)ccn1	32	-8	0	30*	1	-6
CCOc1ccc(-c2[nH]ncc2Oc2cccc(OC)c2)c(O)c1	5	3	86*	75*	16	7
O=c1ccc(Oc2nc(N3CCCCC3)nc(N3CCCCC3)n2)n[nH]1	-26	-4	2	1	-2	0
Nn1c(SCC(=O)N2CCOCC2)nnc1-c1ccccc1Cl	-6	-15	-13	0	5	-6
CN1CCc2c(sc3c2C(=O)NC(/C=C/c2ccco2)N3)C1 (centres undefined)	-5	-3	.	.	10	-5
COc1ccc(C(C(=O)NC(C)(C)C)N(C(=O)CNC(=O)c2cccs2)c2ccc(C)cc2)cc1OC (centres undefined)	-7	-10	-1	-1	-1	-6
O=C1OC(c2ccccc2)=N/C1=C\N1CCCCC1	18	-8	3	13	1	-7
Cc1ccc(OCCCn2c(CO)nc3ccccc32)cc1	-4	-5	37*	7	10	-6
CCOc1ccc(C2c3c(oc4ccccc4c3=O)C(=O)N2c2ccc(C)cn2)cc1OC (centres undefined)	.	.	-4	19	.	.
CNc1oc(-c2ccc(Cl)cc2)nc1P(=O)(c1ccccc1)c1ccccc1	-30	-5	7	32*	3	-2
Cn1nc(-c2ccccc2)c2nc3ccccc3nc21	39	-2	11	6	92*[fluorescence artefact?]	3
O=C(Nc1ncccc1O)c1cccc(S(=O)(=O)N2CCc3ccccc32)c1	-11	-4	-5	34*	0	-7
CN(C)C(=C(C#N)C#N)N1CCN(c2ccc(Cl)c(Cl)c2)CC1	9	-5	7	10	5	1
CCOC(=O)c1c(C=O)c(C)n(Cc2ccccc2)c1C	13	-10	0	10	3	0
COCCn1c(C2CCCCC2)nc2sc3ccccc3c(=O)c2c1=O	-9	8	39*	85*	1	5
CC(C)CCn1c(Oc2ccccc2Cl)nc2c1c(=O)n(C)c(=O)n2C	-11	-1	15	32*	1	4
COC(=O)CSc1nnc(CNc2ccc(Cl)cc2)n1-c1ccccc1	21	-20	63*	65*	3	-1
C/C(=N\N=C(/N)SC1CC(=O)N(c2ccc(Cl)c(Cl)c2)C1=O)c1cccs1 (centres undefined)	9	-8	102*	57*	10	6
O=C1CCCc2ccccc2N1Cc1cccc(Cl)c1	-20	-14	16	27	1	-2
Fc1ccc(-n2c(Cc3ccccc3)nnc2SCc2nc(-c3cccs3)no2)cc1	-17	-9	-1	33*	4	-4
c1ccc(-c2ccc(OCCCn3cncn3)cc2)cc1	6	-17	97*	89*	4	-3
Cc1ccccc1NC(=O)CSc1nc(N2CCCCC2)nc(N2CCCCC2)n1	27	8	17	5	13	4
O=C(CCCOc1ccccc1)Nc1nccs1	-36	1	14	8	4	3
COc1cc(S(=O)(=O)N2CCOCC2)ccc1NC(=O)COC(=O)C12CC3CC(CC(C3)C1)C2	5	-5	-10	35*	8	8
SMILES	PLK1 PBD inh	PLK1 inh	PostGolgi yeast	PostGolgi ctrl	Rev-RRE block	EphB4 ephrin blk
CCOc1ccc(NC(=O)c2ccccc2OCC(=O)c2ccc(C)cc2)cc1	9	-11	0	15	13	-2
Cc1ccccc1OCC(=O)NNC(=S)NC(=O)c1ccco1	-6	-8	38*	53*	0	-4
Cc1ccc(N2CCN(C(=O)c3ccccc3Br)CC2)c(C)c1	-17	-6	1	37*	12	-8
CN(C)CCN1C(=O)C(=O)/C(=C(/O)c2ccc(OCc3ccccc3)cc2)C1c1ccncc1 (centres undefined)	8	-15	3	2	5	-5
CCCC(=O)N=C1SC2CS(=O)(=O)CC2N1c1ccc(CC)cc1 (centres undefined)	5	-10	-3	-6	2	2
CCCCCCN1C=CC(=C/C=C(\C#N)C(=O)OCC)C=C1	-229	-47	2	4	139*[fluorescence artefact?]	-1
CCCc1cc(=O)[nH]c(SCc2cc(Cl)ccc2OC(F)F)n1	5	-11	2	28	4	-11
Cc1cc(NC(=O)c2cc3nc(C4CC4)cc(C(F)(F)F)n3n2)no1	-5	-5	12	31*	-4	3
O=C(CCSc1nc(-c2ccco2)cc(C(F)(F)F)n1)N1CCN(c2ccccn2)CC1	2	-6	5	30*	3	-3
c1ccc2c(c1)[nH]c1c(N3CCCC3)ncnc12	-8	-6	13	11	-5	-6
Cc1ccc(S(=O)(=O)N2CCN(c3ccc4nnc(-c5ccccc5)n4n3)CC2)cc1	-5	-5	-10	34*	-1	-4
CCOc1ccc(N2C(=O)C(Cl)=C(Nc3ccccc3O)C2=O)cc1	-13	-9	-15	11	37*	-2
Cc1cccc2[nH]c3c(N4CCC5(CC4)OCCO5)ncnc3c12	-15	-10	14	24	4	12
CCCCc1nc2n[nH]c(N)c2c2c1CCCC2	-25	58*	13	8	7	-4
N#CC1=C(N)Oc2cc(O)ccc2C1c1ccccc1 (centres undefined)	.	.	-9	10	.	.
CN1C(=O)CC(N2CCN(c3ccccc3)CC2)C1=O (centres undefined)	16	-18	.	.	4	-5
CN(C)C(=O)c1ccccc1Sc1cc(Cl)ccc1Cl	-22	-5	5	35*	9	3
COc1ccc(NC2c3ccccc3C(=O)N2c2ccccn2)cc1Cl (centres undefined)	-15	-4	7	47*	3	-4
COc1cccc(/C=C/C(=C2\C(=O)N(c3ccccc3)N=C2C)c2ccc(Br)cc2)c1OC	-15	-8	.	.	7	3
N#CC1=C(SCC(=O)NC23CC4CC(CC(C4)C2)C3)NC(=O)C(C#N)C12CCCCC2 (centres undefined)	-22	-4	-5	6	-2	5
CCc1nc2cc(CC(=O)O)ccc2o1	-26	-4	5	19	4	-5
N/C(COc1ccccc1)=N\NC(=O)c1cccnc1Oc1ccccc1	-12	-1	-2	16	11	13
O=C(CCC1N=C2c3ccccc3N=C(SCc3ccc(F)cc3)N2C1=O)NCc1ccco1 (centres undefined)	-4	-2	4	6	7	16*
